Reference: ChEMBL document CHEMBL2057101, “Fluorocyclines. 2. Optimization of the C-9 side-chain for antibacterial activity and oral efficacy” (J Med Chem, 2012)
In brackets after ≈: the same amount, converted by molar mass.

Key:
Haemophilus influenzae [1] = assay: Antibacterial activity against Haemophilus influenzae 551 infected in immunocompetent Sprague-Dawley rat assessed as reduction in lung CFU per gram of tissue at 50 mg/kg, po administered 5, 24 and 48 hrs post infection measured after 72 hrs; assay type: functional
How it was run: (§1)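 Male Sprague-Dawley rats (175–200 g), immunocompetent, infected intratracheally with H. influenzae 551 (0.05 mL) under light anesthesia. Dosing at 5, 24 and 48 h post infection: test agent 100 mg/kg/dose orally or 25 mg/kg/dose IV; azithromycin 50 mg/kg/dose orally. Six rats per dose. Lungs removed 72 h after treatment began, homogenized, serially diluted, plated on TSA-II, incubated overnight at 37 °C in 5% CO2; CFU/g lung calculated.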

Staphylococcus aureus [2] = assay: Antibacterial activity against methicillin-resistant Staphylococcus aureus VL-137 infected in neutropenic Balb/c mouse assessed as reduction in lung CFU at 10 mg/kg, iv administered 2 and 12 hrs post infection measured 24 hrs post treatment; assay type: functional
How it was run: (§2)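 Female Balb/c mice (18−20 g) made neutropenic with IP cyclophosphamide, 150 and 100 mg/kg on days −4 and −1. Intranasal infection under light anesthesia. Treatment at 2 and 12 h post infection, oral 50 mg/kg/dose or IV 10 mg/kg/dose, six mice per group. At 24 h lungs were homogenized and plated on TSA (37 °C, 5% CO₂, overnight). Read-out is CFU/g lung.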

Haemophilus influenzae [3] = assay: Antibacterial activity against Haemophilus influenzae 551; assay type: functional
How it was run: (§3)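 MIC by broth microdilution in liquid medium per CLSI, in cation-adjusted Mueller Hinton broth made fresh and held at 4 °C before testing. Horse blood (defibrinated) added to the medium where appropriate. Runs were accepted only when the comparator antibiotics and ATCC QC strains fell within their recommended ranges.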

Streptococcus pyogenes = assay: Antibacterial activity against Streptococcus pyogenes; assay type: functional; how it was run: as §3
Staphylococcus aureus [4] = assay: Antibacterial activity against methicillin-resistant Staphylococcus aureus VL-137 infected in neutropenic Balb/c mouse assessed as reduction in lung CFU at 50 mg/kg, po administered 2 and 12 hrs post infection measured 24 hrs post treatment; assay type: functional; how it was run: as §2
Moraxella catarrhalis = assay: Antibacterial activity against Moraxella catarrhalis; assay type: functional; how it was run: as §3
Streptococcus pneumoniae [5] = assay: Antibacterial activity against Streptococcus pneumoniae 1629 infected in immunocompetent CD-1 mouse infection model assessed as reduction in lung CFU at 30 mg/kg, po administered 5, 24 and 36 hrs post infection measured 48 hrs post treatment
Staphylococcus aureus [6] = assay: Antibacterial activity against methicillin-resistant Staphylococcus aureus VL-137; assay type: functional
How it was run: (§4)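 Broth microdilution MIC following CLSI methods in cation-adjusted Mueller Hinton broth, prepared fresh and held at 4 °C before testing. Defibrinated horse blood added to the medium where appropriate. Runs accepted when quality control ranges for comparator antibiotics and ATCC QC strains were met.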

Streptococcus pneumoniae [7] = assay: Antibacterial activity against Streptococcus pneumoniae SPN160; assay type: functional; how it was run: as §4
Streptococcus pneumoniae [8] = assay: Antibacterial activity against Streptococcus pneumoniae ATCC 49619 isolate 106; assay type: functional; how it was run: as §3
[9] = (§5) Oral bioavailability in CD1 mouse at 30 mg/kg; assay type: ADME, organism-based; details: CD1, mouse, in vivo
Klebsiella pneumoniae = assay: Antibacterial activity against Klebsiella pneumoniae ATCC 13883; assay type: functional; how it was run: as §3
Escherichia coli [10] = assay: Antibacterial activity against Escherichia coli isolate EC155 expressing tetA gene; assay type: functional; how it was run: as §3
Staphylococcus aureus [11] = assay: Antibacterial activity against Staphylococcus aureus ATCC 13709 infected in CD-1 mouse assessed as increase in survival at 30 mg/kg, po administered as single dose 1 hr post infection measured after 48 hrs post infection; assay type: functional
How it was run: (§6)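 Mouse septicemia screen: S. aureus grown to log phase, diluted in 5% mucin to give 90% mortality within 48 h, inoculum 1.98 × 10⁶ CFU/mouse, 0.5 mL intraperitoneal into female CD-1 mice (18−20 g). Six mice per group. Single 30 mg/kg oral gavage or 3 mg/kg IV dose 1 h post infection. Infection controls received sterile water vehicle. Survival recorded at 48 h.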

Streptococcus pneumoniae [12] = assay: Antibacterial activity against tetracycline-resistant Streptococcus pneumoniae isolate 160 expressing tetM gene; assay type: functional
Staphylococcus aureus [13] = assay: Antibacterial activity against Staphylococcus aureus ATCC 13709 infected in po dosed CD-1 mouse assessed as increase in survival administered as single dose 1 hr post infection measured after 48 hrs post infection; assay type: functional; details: ATCC 13709, po, read-out: PD50
Staphylococcus aureus [14] = assay: Antibacterial activity against tetracycline-resistant Staphylococcus aureus isolate SA161 expressing TetM gene; assay type: functional; how it was run: as §4
Staphylococcus aureus [15] = assay: Antibacterial activity against tetracycline-resistant Staphylococcus aureus isolate SA158 expressing TetK gene; assay type: functional
Staphylococcus aureus [16] = assay: Antibacterial activity against Staphylococcus aureus ATCC 13709 infected in CD-1 mouse assessed as increase in survival at 3 mg/kg, iv administered as single dose 1 hr post infection measured after 48 hrs post infection; assay type: functional; how it was run: as §6
[17] = Oral bioavailability in rat; assay type: ADME, organism-based; details: in vivo
Staphylococcus aureus [18] = assay: Antibacterial activity against tetracycline-susceptible Staphylococcus aureus ATCC 13709 Smith isolate SA100; assay type: functional; how it was run: as §4
Escherichia coli [19] = assay: Antibacterial activity against Escherichia coli ATCC 25922 isolate 107; assay type: functional; how it was run: as §3
[20] = Oral bioavailability in human; assay type: ADME, organism-based; details: in vivo
Mus musculus = assay: as §5; assay type: ADME, organism-based; details: mouse, in vivo, BLD = below limit of detection
Haemophilus influenzae [21] = assay: Antibacterial activity against Haemophilus influenzae 551 infected in immunocompetent Sprague-Dawley rat assessed as reduction in lung CFU per gram of tissue at 25 mg/kg, iv administered 5, 24 and 48 hrs post infection measured after 72 hrs; assay type: functional; how it was run: as §1
Acinetobacter baumannii = assay: Antibacterial activity against Acinetobacter baumannii; assay type: functional; how it was run: as §3
Haemophilus influenzae [22] = assay: Antibacterial activity against Haemophilus influenzae 551 infected in immunocompetent Sprague-Dawley rat assessed as reduction in lung CFU per gram of tissue at 100 mg/kg, po administered 5, 24 and 48 hrs post infection measured after 72 hrs; assay type: functional; how it was run: as §1

## CC[C@H]1OC(=O)[C@H](C)[C@@H](O[C@H]2C[C@@](C)(OC)[C@@H](O)[C@H](C)O2)[C@H](C)[C@@H](O[C@@H]2O[C@H](C)C[C@H](N(C)C)[C@H]2O)[C@](C)(O)C[C@@H](C)CN(C)[C@H](C)[C@@H](O)[C@]1(C)O [AZITHROMYCIN]
Haemophilus influenzae [1]
  log10CFU/g: >=6

## CC(=O)NC[C@H]1CN(c2ccc(N3CCOCC3)c(F)c2)C(=O)O1 [LINEZOLID]
Staphylococcus aureus [2]
  log10CFU/g: 1.29
Haemophilus influenzae [3]
  MIC: 8 µg/mL (≈ 23.7 µM)
  MIC50: 8 µg/mL (≈ 23.7 µM)
  MIC90: 16 µg/mL (≈ 47.4 µM)
Streptococcus pyogenes
  MIC: 1 µg/mL (≈ 2.96 µM)
  MIC50: 1 µg/mL (≈ 2.96 µM)
  MIC90: 2 µg/mL (≈ 5.93 µM)
Staphylococcus aureus [4]
  log10CFU/g: 2.46
Moraxella catarrhalis
  MIC50: 8 µg/mL (≈ 23.7 µM)
  MIC90: 8 µg/mL (≈ 23.7 µM)
Streptococcus pneumoniae [5]
  log10CFU/g: 3.56
Staphylococcus aureus [6]
  MIC50: 2 µg/mL (≈ 5.93 µM)
  MIC90: 4 µg/mL (≈ 11.9 µM)
Streptococcus pneumoniae [7]
  MIC50: 1 µg/mL (≈ 2.96 µM)
  MIC90: 1 µg/mL (≈ 2.96 µM)

## CN(C)c1cc(CNCC(C)(C)C)c(O)c2c1C[C@H]1C[C@H]3[C@H](N(C)C)C(O)=C(C(N)=O)C(=O)[C@@]3(O)C(O)=C1C2=O [OMADACYCLINE]
Streptococcus pneumoniae [8]
  MIC: 0.031 µg/mL (≈ 0.0557 µM)
[9]
  bioavailability: 1.5%
Klebsiella pneumoniae
  MIC: 2 µg/mL (≈ 3.59 µM)
Escherichia coli [10]
  MIC: 16 µg/mL (≈ 28.7 µM)
Staphylococcus aureus [11]
  survival at 30 mg/kg: 33%
Streptococcus pneumoniae [12]
  MIC: 0.125 µg/mL (≈ 0.225 µM)
Staphylococcus aureus [13]
  ED50: 30.3 mg/kg
Staphylococcus aureus [14]
  MIC: 2 µg/mL (≈ 3.59 µM)
Staphylococcus aureus [15]
  MIC: 0.25 µg/mL (≈ 0.449 µM)
Staphylococcus aureus [16]
  survival at 3 mg/kg: 100%
[17]
  bioavailability: 0.7%
Staphylococcus aureus [18]
  MIC: 0.5 µg/mL (≈ 0.898 µM)
Escherichia coli [19]
  MIC: 2 µg/mL (≈ 3.59 µM)
[20]
  bioavailability: 33%

## CN(C)[C@@H]1C(O)=C(C(N)=O)C(=O)[C@@]2(O)C(O)=C3C(=O)c4c(O)cccc4[C@@](C)(O)[C@H]3C[C@@H]12 [TETRACYCLINE]
Streptococcus pneumoniae [8]
  MIC: 0.25 µg/mL (≈ 0.563 µM)
[9]
  bioavailability: 6.3%
Klebsiella pneumoniae
  MIC: 4 µg/mL (≈ 9 µM)
Escherichia coli [10]
  MIC: > 32 µg/mL
Staphylococcus aureus [11]
  survival at 30 mg/kg: 100%
Staphylococcus aureus [13]
  ED50: 6.9 mg/kg
Staphylococcus aureus [14]
  MIC: > 32 µg/mL
Staphylococcus aureus [16]
  survival at 3 mg/kg: 100%
Staphylococcus aureus [18]
  MIC: 1 µg/mL (≈ 2.25 µM)
Escherichia coli [19]
  MIC: 2 µg/mL (≈ 4.5 µM)
[20]
  bioavailability: 50%

## CN(C)c1cc(NC(=O)CNC(C)(C)C)c(O)c2c1C[C@H]1C[C@H]3[C@H](N(C)C)C(O)=C(C(N)=O)C(=O)[C@@]3(O)C(O)=C1C2=O [TIGECYCLINE]
Streptococcus pneumoniae [8]
  MIC: 0.016 µg/mL (≈ 0.0273 µM)
Mus musculus
  F: BLD
Klebsiella pneumoniae
  MIC: 0.125 µg/mL (≈ 0.213 µM)
Escherichia coli [10]
  MIC: 0.5 µg/mL (≈ 0.854 µM)
Staphylococcus aureus [11]
  survival at 30 mg/kg: 0%
Streptococcus pneumoniae [12]
  MIC: 0.016 µg/mL (≈ 0.0273 µM)
Staphylococcus aureus [14]
  MIC: 0.13 µg/mL (≈ 0.222 µM)
Staphylococcus aureus [15]
  MIC: 0.063 µg/mL (≈ 0.108 µM)
Staphylococcus aureus [16]
  survival at 3 mg/kg: 100%
Staphylococcus aureus [18]
  MIC: 0.063 µg/mL (≈ 0.108 µM)
Escherichia coli [19]
  MIC: 0.125 µg/mL (≈ 0.213 µM)

## CN(C)[C@@H]1C(O)=C(C(N)=O)C(=O)[C@@]2(O)C(O)=C3C(=O)c4c(O)c(NC(=O)[C@@H]5CCCN5C)cc(F)c4C[C@H]3C[C@@H]12 [TP-271]
Streptococcus pneumoniae [8]
  MIC: 0.016 µg/mL (≈ 0.0286 µM)
Klebsiella pneumoniae
  MIC: 2 µg/mL (≈ 3.58 µM)
Escherichia coli [10]
  MIC: 8 µg/mL (≈ 14.3 µM)
Staphylococcus aureus [2]
  log10CFU/g: 3.03
Haemophilus influenzae [3]
  MIC50: 0.25 µg/mL (≈ 0.448 µM)
  MIC90: 0.5 µg/mL (≈ 0.895 µM)
Streptococcus pyogenes
  MIC: 0.016 µg/mL (≈ 0.0286 µM)
  MIC50: 0.016 µg/mL (≈ 0.0286 µM)
  MIC90: 0.016 µg/mL (≈ 0.0286 µM)
Staphylococcus aureus [11]
  survival at 30 mg/kg: 100%
Haemophilus influenzae [21]
  log10CFU/g: 4.87
Staphylococcus aureus [4]
  log10CFU/g: 1.99
Acinetobacter baumannii
  MIC50: 0.13 µg/mL (≈ 0.233 µM)
  MIC90: 1 µg/mL (≈ 1.79 µM)
Streptococcus pneumoniae [12]
  MIC: 0.016 µg/mL (≈ 0.0286 µM)
Staphylococcus aureus [14]
  MIC: 0.25 µg/mL (≈ 0.448 µM)
Moraxella catarrhalis
  MIC: 0.016 µg/mL (≈ 0.0286 µM)
  MIC50: 0.016 µg/mL (≈ 0.0286 µM)
  MIC90: 0.016 µg/mL (≈ 0.0286 µM)
Haemophilus influenzae [22]
  log10CFU/g: 1.77
Streptococcus pneumoniae [5]
  log10CFU/g: 4.75
Staphylococcus aureus [15]
  MIC: 0.13 µg/mL (≈ 0.233 µM)
Staphylococcus aureus [6]
  MIC50: 0.031 µg/mL (≈ 0.0555 µM)
  MIC90: 0.13 µg/mL (≈ 0.233 µM)
Staphylococcus aureus [16]
  survival at 3 mg/kg: 100%
[17]
  bioavailability: 5.7%
Streptococcus pneumoniae [7]
  MIC: 0.016 µg/mL (≈ 0.0286 µM)
  MIC50: 0.016 µg/mL (≈ 0.0286 µM)
  MIC90: 0.016 µg/mL (≈ 0.0286 µM)
Staphylococcus aureus [18]
  MIC: 0.13 µg/mL (≈ 0.233 µM)
Escherichia coli [19]
  MIC: 0.25 µg/mL (≈ 0.448 µM)
